Test results taken from ChEMBL document CHEMBL5154742, “Thiosugar naphthalene diimide conjugates: G-quadruplex ligands with antiparasitic and anticancer activity” (Eur J Med Chem, 2022).

Tests used:
[1] = Selectivity index, ratio of IC50 for cytotoxicity against human MRC5 cells to IC50 for antileishmanial activity against Leishmania major (MHOM/IL/80/Friedlin) promastigotes; type: toxicity, cell-based; settings: read-out: Selectivity Index
Procedure, shortened: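 Selectivity index: MRC-5 IC50 divided by L. major promastigote IC50.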

HT-29 = test: Cytotoxicity against human HT-29 cells assessed as reduction in cell viability incubated for 48 hrs by MTT assay; type: functional, cell-based; settings: HT-29, 48 h
Procedure, shortened: (§1)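 MTT assay: 5×10^3 cells per well in DMEM with 10% hiFBS (4.5 g/L glucose for HT-29, 1 g/L for MRC-5), exposed to increasing compound concentrations for 48 h at 37 °C. MTT added for 4 h, formazan dissolved in DMSO, absorbance read at 575 nm. IC50 from four-parameter logistic fit.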

Trypanosoma brucei = test: Antitrypanosomal activity against Trypanosoma brucei incubated for 72 hrs by alamar blue dye based fluorimetry analysis; type: functional, organism-based
Procedure, shortened: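 Bloodstream-form T. brucei S16 (Lister 427, MiTat 1.2), 1×10^3 per well in HMI-9 with 20% hiFBS, exposed to increasing compound concentrations for 72 h at 37 °C, 5% CO2. Resazurin then added for 4 h, cells lysed with SDS, fluorescence read at ex 550/em 590 nm. IC50 from four-parameter logistic fit; three independent runs, each in triplicate.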

Leishmania major = test: Antileishmanial activity against Leishmania major (MHOM/IL/80/Friedlin) promastigotes assessed as reduction in parasite growth incubated for 72 hrs by MTT assay; type: functional, organism-based
Procedure, shortened: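 L. major Friedlin promastigotes, 1×10^6/mL in modified RPMI-1640 with 10% hiFBS, exposed to increasing compound concentrations for 72 h at 28 °C; proliferation read by MTT; IC50 from four-parameter logistic fit versus untreated controls.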

[2] = Cytotoxicity against human MRC5 cells assessed as reduction in cell viability incubated for 48 hrs by MTT assay; type: toxicity, cell-based; procedure, shortened: as §1
[3] = Drug uptake in Trypanosoma brucei at 10 uM incubated for 2 hrs by fluorescence based multiplate reader method; type: ADME
[4] = Selectivity index, ratio of IC50 for human MRC5 cells to IC50 for human HT-29 cells; type: toxicity; settings: MRC5 cells versus HT-29 cells, read-out: Selectivity Index
Procedure, shortened: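 Selectivity index: MRC-5 IC50 divided by HT-29 IC50.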

[5] = Selectivity index, ratio of IC50 for cytotoxicity against human MRC5 cells to IC50 for antitrypanosomal activity against Trypanosoma brucei; type: toxicity, cell-based; settings: MRC5 cells versus Trypanosoma brucei, read-out: Selectivity Index
Procedure, shortened: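 Selectivity index: MRC-5 IC50 divided by T. brucei IC50.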

[6] = Drug uptake in human HT-29 cells at 10 uM incubated for 2 hrs by fluorescence based multiplate reader method; type: ADME, cell-based; settings: ht-29, 2 h
Procedure, shortened: (§2)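 225,000 trypsinized cells incubated with 10 μM compound in 0.75 mL medium for 2 h at 37 °C; washed three times with PBS, lysed in 3% SDS and sonicated. NDI fluorescence read at ex 485/em 535 nm, quantified against a calibration curve in cell lysate and normalized to BCA protein. Reported as % of compound added.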

[7] = Drug uptake in human MRC5 cells at 10 uM incubated for 2 hrs by fluorescence based multiplate reader method; type: ADME, cell-based; settings: mrc5, 2 h; procedure, shortened: as §2

CN(C)CCCN1C(=O)c2ccc3c4c(c(NCc5cn(CCS[C@H]6O[C@H](CO)[C@@H](O)[C@H](O)[C@@H]6O)nn5)cc(c24)C1=O)C(=O)N(CCCN(C)C)C3=O
selectivity ratio [1]: 1.8 | IC50 (HT-29): 880 nM | IC50 (Trypanosoma brucei): 80 nM | IC50 (Leishmania major): 1520 nM | IC50 at 48 h [2]: 2780 nM | Drug uptake [3]: 6.1% | selectivity ratio [4]: 3.2 | selectivity ratio [5]: 34.7

CN(C)CCCN1C(=O)c2ccc3c4c(c(NCc5cn(CCS[C@@H]6O[C@H](CO)[C@@H](O)[C@H](O)[C@H]6O)nn5)cc(c24)C1=O)C(=O)N(CCCN(C)C)C3=O
selectivity ratio [1]: 2 | IC50 (HT-29): 750 nM | IC50 (Trypanosoma brucei): 50 nM | IC50 (Leishmania major): 1380 nM | IC50 at 48 h [2]: 2750 nM | selectivity ratio [4]: 3.7 | selectivity ratio [5]: 55

O=C1c2ccc3c4c(c(NCc5cn(CCS[C@@H]6O[C@H](CO)[C@@H](O)[C@H](O)[C@H]6O)nn5)cc(c24)C(=O)N1CCN1CCOCC1)C(=O)N(CCN1CCOCC1)C3=O
selectivity ratio [1]: 1.2 | IC50 (HT-29): 28900 nM | IC50 (Trypanosoma brucei): 1180 nM | IC50 (Leishmania major): 30200 nM | IC50 at 48 h [2]: 35700 nM | selectivity ratio [4]: 1.2 | selectivity ratio [5]: 30.3

O=C1c2ccc3c4c(c(NCc5cn(CCS[C@@H]6O[C@H](CO)[C@@H](O[C@H]7O[C@H](CO)[C@@H](O)[C@H](O)[C@H]7O)[C@H](O)[C@H]6O)nn5)cc(c24)C(=O)N1CCN1CCOCC1)C(=O)N(CCN1CCOCC1)C3=O
Drug uptake [6]: 3.5% | IC50 (HT-29): 13700 nM | IC50 (Trypanosoma brucei): 3040 nM | IC50 (Leishmania major): > 50000 nM | Drug uptake [7]: 3.3% | IC50 at 48 h [2]: > 50000 nM | Drug uptake [3]: 6.7% | selectivity ratio [4]: > 3.6 | selectivity ratio [5]: > 16

O=C1c2ccc3c4c(c(NCc5cn(CCO[C@@H]6O[C@H](CO)[C@@H](O)[C@H](O)[C@H]6O)nn5)cc(c24)C(=O)N1CCN1CCOCC1)C(=O)N(CCN1CCOCC1)C3=O
selectivity ratio [1]: 0.7 | IC50 (HT-29): 1750 nM | IC50 (Trypanosoma brucei): 310 nM | IC50 (Leishmania major): 10500 nM | IC50 at 48 h [2]: 7860 nM | selectivity ratio [4]: 4.5 | selectivity ratio [5]: 25.3

O=C1c2ccc3c4c(c(NCc5cn(CCS[C@H]6O[C@H](CO)[C@@H](O)[C@H](O)[C@@H]6O)nn5)cc(c24)C(=O)N1CCN1CCOCC1)C(=O)N(CCN1CCOCC1)C3=O
selectivity ratio [1]: 1.1 | IC50 (HT-29): 3390 nM | IC50 (Trypanosoma brucei): 730 nM | IC50 (Leishmania major): 21700 nM | IC50 at 48 h [2]: 22600 nM | Drug uptake [3]: 3.2% | selectivity ratio [4]: 6.7 | selectivity ratio [5]: 31

O=C1c2ccc3c4c(c(NCc5cn(CCO[C@H]6O[C@H](CO)[C@@H](O)[C@H](O)[C@@H]6O)nn5)cc(c24)C(=O)N1CCN1CCOCC1)C(=O)N(CCN1CCOCC1)C3=O
IC50 (HT-29): 8520 nM | IC50 (Trypanosoma brucei): 2100 nM | IC50 (Leishmania major): > 50000 nM | IC50 at 48 h [2]: 30500 nM | Drug uptake [3]: 4.2% | selectivity ratio [4]: 3.6 | selectivity ratio [5]: 14.5

O=C1c2ccc3c4c(c(NCc5cn(CCO[C@@H]6O[C@H](CO)[C@@H](O[C@H]7O[C@H](CO)[C@@H](O)[C@H](O)[C@H]7O)[C@H](O)[C@H]6O)nn5)cc(c24)C(=O)N1CCN1CCOCC1)C(=O)N(CCN1CCOCC1)C3=O
Drug uptake [6]: 3.2% | IC50 (HT-29): 13000 nM | IC50 (Trypanosoma brucei): 3320 nM | IC50 (Leishmania major): > 50000 nM | Drug uptake [7]: 0.8% | IC50 at 48 h [2]: > 50000 nM | Drug uptake [3]: 6.1% | selectivity ratio [4]: > 3.8 | selectivity ratio [5]: > 15

CN(C)CCCN1C(=O)c2ccc3c4c(c(NCc5cn(CCO[C@@H]6O[C@H](CO)[C@@H](O)[C@H](O)[C@H]6O)nn5)cc(c24)C1=O)C(=O)N(CCCN(C)C)C3=O
selectivity ratio [1]: 1.2 | IC50 (HT-29): 460 nM | IC50 (Trypanosoma brucei): 80 nM | IC50 (Leishmania major): 790 nM | IC50 at 48 h [2]: 920 nM | selectivity ratio [4]: 2 | selectivity ratio [5]: 11.5

CN(C)CCCN1C(=O)c2ccc3c4c(c(NCc5cn(CCO[C@H]6O[C@H](CO)[C@@H](O)[C@H](O)[C@@H]6O)nn5)cc(c24)C1=O)C(=O)N(CCCN(C)C)C3=O
selectivity ratio [1]: 3.2 | IC50 (HT-29): 430 nM | IC50 (Trypanosoma brucei): 50 nM | IC50 (Leishmania major): 300 nM | IC50 at 48 h [2]: 950 nM | Drug uptake [3]: 8.1% | selectivity ratio [4]: 2.2 | selectivity ratio [5]: 19
